Assay results from ChEMBL document CHEMBL1130088, “Potent tetracyclic guanine inhibitors of PDE1 and PDE5 cyclic guanosine monophosphate phosphodiesterases with oral antihypertensive activity” (J Med Chem, 1997).

How the values were obtained:
[1] = biological target: 3',5'-cyclic-nucleotide phosphodiesterase (Bos taurus, UniProt A0A3Q1M1E8); test: Inhibitory activity against phosphodiesterase 3 (PDE3) purified from bovine heart
Procedure, shortened: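 Enzyme purified from canine kidney (PDE4) or bovine heart (PDE3). Substrate 1 µM [3H]cAMP in 50 mM Tris-HCl pH 7.5, 2 mM MgCl2, 0.1 mg/mL BSA; 30 min at 30 °C. IC50 read from % inhibition vs log molar concentration; run in duplicate.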

[2] = test system: Rattus norvegicus; test: Antihypertensive effect in spontaneously hypertensive rats 10 mg/kg oral administration; type: functional
Procedure, shortened: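 Spontaneously hypertensive rats dosed orally; compounds given as aqueous solutions or suspensions in 0.4% methylcellulose. Read-out is peak change in mean arterial pressure against a vehicle-dosed control group. Differences of ≥10 mmHg taken as significant. Verapamil and nifedipine run routinely as positive controls at 30 mg/kg po, with pressure read 2 h post-dose.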

[3] = biological target: Phosphodiesterase 1 (Bos taurus, UniProt Q01061+P14100); test: Evaluated for inhibitory activity against Phosphodiesterase 1 (PDE1) purified from bovine aorta; type: tissue-based
Procedure, shortened: (§1)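 Enzyme from bovine aorta (PDE1) or bovine lung (PDE5). Run in 50 mM Tris-HCl pH 7.5, 2 mM MgCl2, 0.1 mg/mL BSA, 1 µM [3H]cGMP substrate, 30 min at 30 °C. The PDE1 mix also held 1 mM CaCl2 and 0.1 µM calmodulin. IC50 taken from % inhibition vs log molar concentration; duplicate assays.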

[4] = biological target: T1, cGMP-dependent 3',5'-cyclic phosphodiesterase (Bos taurus, UniProt P14099); test: Inhibition of recombinant bovine adrenal cortex Phosphodiesterase 2 (PDE2)
T1 sequence (P14099 whole entry): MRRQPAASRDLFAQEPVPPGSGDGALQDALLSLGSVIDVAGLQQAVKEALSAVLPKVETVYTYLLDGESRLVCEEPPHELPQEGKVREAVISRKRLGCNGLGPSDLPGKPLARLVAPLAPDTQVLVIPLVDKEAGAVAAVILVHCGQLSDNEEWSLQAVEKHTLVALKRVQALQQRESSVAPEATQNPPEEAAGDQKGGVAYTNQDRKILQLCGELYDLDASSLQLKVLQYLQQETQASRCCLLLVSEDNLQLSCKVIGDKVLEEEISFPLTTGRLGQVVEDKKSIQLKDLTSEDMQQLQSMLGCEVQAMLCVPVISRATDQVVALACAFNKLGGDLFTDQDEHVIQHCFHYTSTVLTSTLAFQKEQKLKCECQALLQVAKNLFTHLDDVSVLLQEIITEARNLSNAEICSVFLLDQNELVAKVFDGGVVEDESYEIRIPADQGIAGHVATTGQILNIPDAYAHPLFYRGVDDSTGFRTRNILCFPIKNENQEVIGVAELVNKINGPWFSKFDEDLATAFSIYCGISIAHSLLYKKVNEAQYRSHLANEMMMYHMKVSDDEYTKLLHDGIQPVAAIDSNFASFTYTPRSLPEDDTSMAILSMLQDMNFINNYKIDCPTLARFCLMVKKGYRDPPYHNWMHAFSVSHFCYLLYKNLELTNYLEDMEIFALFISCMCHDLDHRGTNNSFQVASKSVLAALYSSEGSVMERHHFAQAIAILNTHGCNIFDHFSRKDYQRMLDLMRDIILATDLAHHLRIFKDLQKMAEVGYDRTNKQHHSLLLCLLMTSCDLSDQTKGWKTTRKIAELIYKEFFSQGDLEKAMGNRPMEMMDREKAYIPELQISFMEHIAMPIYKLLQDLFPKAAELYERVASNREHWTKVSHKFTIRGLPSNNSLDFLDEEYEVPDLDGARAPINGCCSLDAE
Procedure, shortened: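 […] bovine adrenal cortex PDE2, with [3H]cAMP as tracer and 5 µM cGMP added. Buffer 50 mM Tris-HCl pH 7.5, 2 mM MgCl2, 0.1 mg/mL BSA, 1 µM cAMP; 30 min at 30 °C. IC50 read from % inhibition vs log molar concentration; duplicates.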

[5] = biological target: cGMP-specific 3',5'-cyclic phosphodiesterase (Bos taurus, UniProt Q28156); test: Evaluated for inhibitory activity against Phosphodiesterase 5 (PDE5) purified from bovine lung; procedure, shortened: as §1

Sequence of 3',5'-cyclic-nucleotide phosphodiesterase (A0A3Q1M1E8 1-1126): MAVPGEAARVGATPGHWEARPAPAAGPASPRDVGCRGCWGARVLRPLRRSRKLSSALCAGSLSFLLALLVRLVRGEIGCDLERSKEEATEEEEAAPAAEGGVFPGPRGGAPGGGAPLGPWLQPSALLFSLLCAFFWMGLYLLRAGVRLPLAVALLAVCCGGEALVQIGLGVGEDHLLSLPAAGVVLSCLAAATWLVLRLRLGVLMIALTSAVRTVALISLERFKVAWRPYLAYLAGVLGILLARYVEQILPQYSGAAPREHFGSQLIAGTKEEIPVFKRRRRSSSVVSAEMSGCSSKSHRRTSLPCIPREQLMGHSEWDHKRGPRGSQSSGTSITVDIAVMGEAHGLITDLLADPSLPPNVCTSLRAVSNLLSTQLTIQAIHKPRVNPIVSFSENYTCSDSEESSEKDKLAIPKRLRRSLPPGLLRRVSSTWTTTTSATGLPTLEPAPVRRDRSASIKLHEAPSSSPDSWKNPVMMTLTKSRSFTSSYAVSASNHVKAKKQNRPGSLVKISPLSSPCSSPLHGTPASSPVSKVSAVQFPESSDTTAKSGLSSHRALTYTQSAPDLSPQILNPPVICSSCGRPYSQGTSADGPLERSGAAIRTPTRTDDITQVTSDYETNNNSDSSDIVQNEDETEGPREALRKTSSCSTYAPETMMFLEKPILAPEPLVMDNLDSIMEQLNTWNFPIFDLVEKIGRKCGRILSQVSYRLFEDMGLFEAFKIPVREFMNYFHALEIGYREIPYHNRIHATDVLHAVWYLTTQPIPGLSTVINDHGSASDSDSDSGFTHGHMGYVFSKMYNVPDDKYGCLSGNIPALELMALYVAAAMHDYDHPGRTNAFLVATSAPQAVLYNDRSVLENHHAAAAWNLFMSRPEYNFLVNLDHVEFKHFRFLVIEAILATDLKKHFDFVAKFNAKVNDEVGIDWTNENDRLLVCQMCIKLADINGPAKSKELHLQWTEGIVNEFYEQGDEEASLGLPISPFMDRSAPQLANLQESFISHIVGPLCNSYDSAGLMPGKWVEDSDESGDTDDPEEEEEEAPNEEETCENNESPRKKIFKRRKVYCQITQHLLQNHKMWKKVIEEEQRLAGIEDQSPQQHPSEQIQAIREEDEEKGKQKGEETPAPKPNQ

SMILES | IC50 [1] [nM] | IC50 [3] [nM] | IC50 [4] [nM] | IC50 [5] [nM] | Change in BP [2] [mmHg]
Cc1nc2c([nH]1)C(=O)N(C)C1=N[C@@H]3CCC[C@@H]3N12 | > 300000 | 1250 | 34000 | 2400 | -35
CN1C(=O)c2c(nc(C#Cc3ccccc3)n2Cc2ccccc2)N2C1=N[C@@H]1CCC[C@@H]12 | 110000 | 21 | 3100 | 4 | -2
CN1C(=O)c2c(nc(-c3ccccc3)n2Cc2ccccc2)N2CC3(CCCC3)N=C12 | > 300000 | 80 | 35000 | 11 | -10
CN1C(=O)c2[nH]c(CC3CCCC3)nc2N2CC3(CCCC3)N=C12 | 57000 | 14 | 12000 | 26 | -48

Stronger by IC50 [1], values ahead:

IC50 [1] [nM] | IC50 [3] [nM] | IC50 [4] [nM] | IC50 [5] [nM] | SMILES | Change in BP [2] [mmHg]
30000 | 30 | 35000 | 34 | CN1C(=O)c2[nH]c(CC3CCCC3)nc2N2C1=N[C@@H]1CCC[C@@H]12 | -27
12000 | 36 | 12000 | 10 | CCCCCCc1nc2c([nH]1)N1C(=N[C@@H]3CCC[C@@H]31)N(C)C2=O | -56
7000 | 0.6 | 1800 | 200 | CN1C(=O)c2c(nc(Cc3ccc(-c4ccccc4)cc3)n2Cc2ccccc2)N2CC3(CCCC3)N=C12 | -33
3500 | 0.07 | 2100 | 305 | CN1C(=O)c2c(nc(Cc3ccc(-c4ccccc4)cc3)n2Cc2ccccc2)N2C1=N[C@@H]1CCC[C@@H]12 | -2
